Among the data in ChEMBL document CHEMBL1795237, “Total synthesis of largazole and analogues: HDAC inhibition, antiproliferative activity and metabolic stability” (Bioorg Med Chem, 2011) are GI, half-life and inhibition values, retold here.

The source made the active and inactive calls. The calls are words filed in the database; no cut-off is given here.

One data set concerns MCF7. The experiment in a line: Growth inhibition of human MCF7 cells. The format is functional.
Data set [1] in a line: Half life in mouse liver homogenates at 100 uM by UPLC/MS analysis. The format is ADME, tissue-based. The essentials:
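Compound added to preincubated murine liver homogenate (tissue broken up in 10 mM Tris pH 7.4, 1:3 w:v) at 37 °C, final 100 μM. Samples taken at 0, 15, 30, 45, 60, 120 min, quenched in methanol, centrifuged 10,000g to remove protein. Supernatant analyzed by reversed-phase C18 UPLC with MeOH/water/0.05% TFA gradient; parent ions monitored by ESI MS selected ion recording.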

Data set [2] has as its target T1, Histone deacetylase (Homo sapiens) (UniProt Q13547+O15379+Q9UBN7+Q92769+Q9UQL6+Q8WUI4+Q9BY41+Q96DB2+P56524+Q9UKV0+Q969S8). Particulars: SKBr3, 100 nM.
For data set [3], the target named is T1, Histone deacetylase (Homo sapiens). Particulars: MDA-MB-231, 100 nM.
Data set [4] has the same target. Particulars: MCF7, 100 nM.

In turn, `C[C@@]12CSC(=N1)c1csc(n1)CNC(=O)C[C@@H](/C=C/CCS)OC(=O)CNC2=O` came in with a GI with MCF7 of 2458 nM. Also, the half-life at 100 µM in data set [1] worked out at 32 min.

In the data set on MCF7, `CC(C)[C@H]1NC(=O)C(C)(C)NC(=O)c2csc(n2)CNC(=O)C[C@@H](/C=C/CCS)OC1=O` came in with a GI greater than 10000 nM. In data set [1], this molecule registered a half-life at 100 µM of no more than 5 min.

As for `CC(C)[C@H]1NC(=O)[C@]2(C)CSC(=N2)c2csc(n2)[C@@H](Cc2ccccc2)NC(=O)C[C@@H](/C=C/CCS)OC1=O`, in the data set with MCF7, the GI is reported as 377 nM.

`CC(C)[C@H]1NC(=O)[C@]2(C)CSC(=N2)c2csc(n2)CNC(=O)C[C@@H](/C=C/CCS)OC1=O` [LARGAZOLE THIOL] yielded a GI with MCF7 of 277 nM. The inhibition result in data set [2], in data set [3] and in data set [4] was “inactive” each time.

As for `CCCCCCCC(=O)SCC/C=C/[C@@H]1CC(=O)NCc2nc(cs2)C2=N[C@@](C)(CS2)C(=O)N[C@@H](C(C)C)C(=O)O1` [LARGAZOLE], the GI with MCF7 is 5 nM. In data set [1], this molecule yielded a half-life at 100 µM of no more than 5 min. Besides, the inhibition entry in data set [2], in data set [3] and in data set [4] was “Active” each time.

Take `C[C@@]12CSC(=N1)c1csc(n1)CNC(=O)C[C@@H](/C=C/CCS)OC(=O)CCNC2=O`: the GI in the data set on MCF7 was found to be 5900 nM. For the same molecule, in data set [1], the half-life at 100 µM was no more than 5 min.

On to `CC(C)[C@@H]1NC(=O)[C@]2(C)CSC(=N2)c2csc(n2)CNC(=O)C[C@@H](/C=C/CCS)OC1=O` [LARGAZOLE THIOL], for which, in data set [1], the half-life at 100 µM is 51 min.
